Experimental data pooled from the literature.
Each line is one published result; the experiments were not run side by side.
PBRM1 BD2: Protein polybromo-1, BD2 (PBRM1, Homo sapiens, UniProt Q86U86)
Abl1: Tyrosine-protein kinase ABL1 (Abl1, Mus musculus, UniProt P00520)
CSNK1A1L: Casein kinase I isoform alpha-like (CSNK1A1L, Homo sapiens, UniProt Q8N752)
PBRM1 bromodomain: Protein polybromo-1, bromodomain (PBRM1, Homo sapiens, UniProt Q86U86)

Structure (SMILES)	target	test	conditions	endpoint	result
CC(C)(O)[C@H]1CC[C@H](Nc2ccc3ncc(-c4cccc(C(F)(F)F)c4)n3n2)CC1	Serine/threonine-protein kinase N3 (PKN3, Homo sapiens, UniProt Q6P5Z2)	enzyme activity, inhibitor	1 µM	remaining activity	40.2%
CN(C)/C=C1\CCCn2c1nc(=O)c1c(Cl)cccc12	PBRM1 BD2	thermal stability, DSF	100 µM	ΔTm	1.44 °C
CCCOc1ccc(OC)c(F)c1C(=O)c1ccc(C(=O)N[C@@H]2CNC[C@H]2NC(=O)c2ccc3[nH]ncc3c2)cc1	Abl1	enzyme activity, inhibitor	10 µM	remaining activity	63%
Cc1cnc(Nc2ccc(OCCN3CCCC3)cc2)nc1Nc1cccc(S(=O)(=O)NC(C)(C)C)c1	PBRM1 BD2	thermal stability, DSF	10 µM	ΔTm	0.23 °C
NS(=O)(=O)c1ccc(Nc2nc(-c3ccc(F)cc3)c3ccccc3n2)cc1	Bromodomain-containing protein 2, BD1 (BRD2, Homo sapiens, UniProt P25440)	binding, competition with immobilised ligand	1 µM	remaining binding	4%
Nc1ncnc2occ(-c3ccc(NC(=O)Nc4cc(C(F)(F)F)ccc4F)cc3)c12	CSNK1A1L	cell-free assay	20 µM	remaining signal	39%
Cc1ccc(C(=O)Nc2ccc(CN3CCN(C)CC3)c(C(F)(F)F)c2)cc1C#Cc1cnc2cccnn12	CSNK1A1L	enzyme activity	23.5 nM	remaining activity	100%
CC(C)(C)C/C=C1\CCn2c1nc(=O)c1c(Cl)cccc12	PBRM1 BD2	thermal stability, DSF	100 µM	ΔTm	4.96 °C
Oc1ccc(-c2nc(-c3ccncc3)c(-c3ccc(F)cc3)[nH]2)cc1	Protein polybromo-1, BD1 (PBRM1, Homo sapiens, UniProt Q86U86)	thermal stability, DSF	10 µM	ΔTm	0 °C
CC(C)(C)c1ccc(NC(c2ccccc2)c2ccc3ccccc3c2O)cc1 (stereo not drawn)	CAAX prenyl protease 2 (Homo sapiens, UniProt Q9Y256)	enzyme activity, inhibitor	10 µM	remaining activity	< 40%
CCCN1CCCn2c1nc1c2c(=O)n(C)c(=O)n1C	Adenosine receptor A2b (ADORA2B, Homo sapiens, UniProt P29275)	ligand displacement, radioligand	10 µM, cell membranes	inhibition	1%
CCC(/C=C1\CCn2c1nc(=O)c1ccc(O)cc12)CC	PBRM1 BD2	thermal stability, DSF	100 µM	ΔTm	3.49 °C
COc1cc(NC(C)=O)c(Cl)cc1C(=O)Nc1nccs1	Muscarinic acetylcholine receptor M1 (CHRM1, Homo sapiens, UniProt P11229)	cell-free assay	10 µM	inhibition	2.6%
O=[N+]([O-])OCC(CO[N+](=O)[O-])O[N+](=O)[O-]	Aldehyde dehydrogenase, mitochondrial (ALDH2, Homo sapiens, UniProt P05091)	enzyme activity, substrate	–	Km	~20 µM
CN(C)C1CCN(CC#Cc2nn(C3CCCC3)c3nc(NCc4ccccc4)ncc23)C1 (stereo not drawn)	Insulin receptor (INSR, Homo sapiens, UniProt P06213)	enzyme activity, inhibitor, FRET	10 µM	inhibition	31%
CCC/C=C1\CCn2c1nc(=O)c1c(Cl)cccc12	PBRM1 bromodomain	thermal stability, DSF	100 µM	ΔTm	11 °C
Cc1cc2c(cc1N1C(=O)c3cccc4c(Cl)ccc(c34)C1=O)n(C)c(=O)n2C	Bromodomain-containing protein 2, BD2 (BRD2, Homo sapiens, UniProt P25440)	thermal stability, DSF	10 µM	ΔTm	0.4 °C
CCC(CC)CC1CCn2c1nc(=O)c1c(Cl)cccc12 (racemic)	PBRM1 BD2	thermal stability, DSF	100 µM	ΔTm	2.66 °C
C[S+]([O-])c1ccc(-c2nc(-c3ccncc3)c(-c3ccc(F)cc3)[nH]2)cc1 (stereo not drawn)	PBRM1 bromodomain	thermal stability, DSF	10 µM	ΔTm	1.33 °C
O=c1nc2n(c3cccc(Cl)c13)CC/C2=C\c1ccccc1	PBRM1 BD2	thermal stability, DSF	100 µM	ΔTm	-6.11 °C
Cc1cnc(NC2CCOCC2)nc1-n1cnc(C(=O)NC(CN)c2cc(F)cc(Cl)c2)c1 (stereo not drawn)	Abl1	enzyme activity, inhibitor, radiometric	1 µM	remaining activity	99%
